Screen size: about 330,000 compounds; about 2,400 (0.73%) were called active. Rule for the calls: active = inhibition of at least 40% at 20 µM; inactive = the rest. What follows is part of a selection rich in actives, with near analogues and random picks from the rest.
Target: Apoptotic protease-activating factor 1 (Homo sapiens) (UniProt O14727)
Assay: inhibitors of human Apaf-1 apoptosome, primary screen, biochemical, DEVD-Rh110 fluorescence, uHTS (AID 489030);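 note: plate controls were DMSO wells for no effect and DEVD-CHO caspase inhibitor wells for full effect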
Conditions: reconstituted apoptosome caspase-3 activity, at 20 µM, active compounds read high
Method in brief: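 Material: cell-free apoptosome with Apaf-1, procaspase-3 and caspase-9; Buffer or medium: Hepes pH 7.5 with detergent and BSA; Reagent: cytochrome c trigger plus (Z-DEVD)2-Rh110 caspase-3 substrate; Times: compound with Apaf-1, dATP, procaspase-3 30 min, then 50 min reaction, room temperature; Technique: Rh110 fluorescence intensity.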

Apoptotic protease-activating factor 1 (Homo sapiens), sequence (O14727 whole entry, looked up): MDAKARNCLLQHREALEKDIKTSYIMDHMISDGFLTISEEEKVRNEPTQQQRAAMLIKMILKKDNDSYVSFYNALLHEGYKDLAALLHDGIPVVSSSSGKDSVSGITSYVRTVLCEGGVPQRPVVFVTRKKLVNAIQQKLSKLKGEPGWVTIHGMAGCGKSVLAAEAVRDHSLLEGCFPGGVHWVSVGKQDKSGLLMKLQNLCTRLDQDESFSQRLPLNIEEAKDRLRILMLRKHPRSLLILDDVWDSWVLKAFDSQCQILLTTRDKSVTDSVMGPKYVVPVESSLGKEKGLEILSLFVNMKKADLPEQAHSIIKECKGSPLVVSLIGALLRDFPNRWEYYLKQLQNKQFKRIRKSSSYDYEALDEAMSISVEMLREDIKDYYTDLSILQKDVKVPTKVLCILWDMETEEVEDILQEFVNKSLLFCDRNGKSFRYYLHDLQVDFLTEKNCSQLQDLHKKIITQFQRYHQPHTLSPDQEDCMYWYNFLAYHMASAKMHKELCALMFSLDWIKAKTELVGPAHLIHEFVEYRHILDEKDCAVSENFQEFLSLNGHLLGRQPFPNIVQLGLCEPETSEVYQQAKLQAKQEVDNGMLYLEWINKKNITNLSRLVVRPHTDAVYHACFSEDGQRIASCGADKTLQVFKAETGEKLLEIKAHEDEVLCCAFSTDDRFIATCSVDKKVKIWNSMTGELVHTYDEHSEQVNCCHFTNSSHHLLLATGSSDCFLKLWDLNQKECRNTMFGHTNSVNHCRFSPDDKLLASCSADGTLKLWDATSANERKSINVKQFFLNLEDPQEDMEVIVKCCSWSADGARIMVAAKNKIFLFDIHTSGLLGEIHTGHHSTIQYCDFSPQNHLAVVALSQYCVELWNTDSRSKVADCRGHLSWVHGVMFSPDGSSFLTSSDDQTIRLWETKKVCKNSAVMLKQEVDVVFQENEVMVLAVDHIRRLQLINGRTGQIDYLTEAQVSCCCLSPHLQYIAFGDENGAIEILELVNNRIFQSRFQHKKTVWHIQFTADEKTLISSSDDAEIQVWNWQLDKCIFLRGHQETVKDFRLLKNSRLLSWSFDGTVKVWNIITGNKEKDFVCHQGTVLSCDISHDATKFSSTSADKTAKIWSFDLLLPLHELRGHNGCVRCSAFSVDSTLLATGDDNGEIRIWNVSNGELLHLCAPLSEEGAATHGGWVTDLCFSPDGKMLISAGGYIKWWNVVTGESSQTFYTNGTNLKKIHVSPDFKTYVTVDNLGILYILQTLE

| Compound | inhibition |
| --- | --- |
| Clc1ccccc1CSc1nnc(-c2ccco2)c(-c2ccco2)n1 | 49.9% (active) |
| CC(=O)c1ccc(NC(=O)CSc2nc3ccccc3c(=O)n2CCCN2CCOCC2)cc1 | 2.62% (inactive) |
| CC(C)OC(=O)C(C#N)c1nc2ccccc2nc1N1CCN(Cc2ccccc2)CC1 (centres undefined) | 10.2% (inactive) |
| CC(NCc1ccccc1OC1CCCC1)c1ccccc1 (centres undefined) | -12% (inactive) |
| O=C(N/N=C\c1cc(Br)c(Br)o1)C1COc2ccccc2O1 (centres undefined) | 6.95% (inactive) |
| COc1cc(CC(=O)N/N=C/c2ccccc2)c([N+](=O)[O-])cc1OC | 8.78% (inactive) |
| CCC(C)[C@@H](C(=O)N1CCNCC1)n1cc(CCCCN)nn1 (some centres undefined) | -4.43% (inactive) |
| COc1cc(OC)cc(-c2c(-c3cccs3)c3cc(-c4ccc(OC)cc4F)ccc3n2C)c1 | 11.7% (inactive) |
| O=C1Nc2ccc([N+](=O)[O-])cc2C1=Nc1cccc(CO)c1 | 41.2% (active) |
| CC(C)Cn1c(N)c(C(=O)NCc2cccs2)c2nc3ccccc3nc21 | 63.4% (active) |
| COC(=O)CCCCCN1C(=O)NC(c2ccc(-c3ccccc3)cc2)C(C(=O)OCc2ccccc2)=C1C (centres undefined) | 19.3% (inactive) |
| COc1ccc(-n2nnnc2SCC(=O)c2ccc(OC)c(OC)c2)cc1 | 1% (inactive) |
| CC1=C(C(=O)OCc2ccccc2)C(c2ccc(C(F)(F)F)cc2)NC(=O)N1CCCCCC(=O)O (centres undefined) | 19.6% (inactive) |
| Cc1ccc2nc(N3C(=O)C(O)=C(C(=O)c4ccco4)C3c3cccc(O)c3)sc2c1 (centres undefined) | 9.5% (inactive) |
| COc1ccc(C2=NS(=O)(=O)N(C)C(C(=O)NC(C)c3ccccc3)=C2)cc1 (centres undefined) | 1.57% (inactive) |
| CCNC(=O)COC(=O)CCNC(=O)c1cccc(C)c1 | -4.69% (inactive) |
| CCOc1cc(CNCCN(C)C)c(Cl)cc1OCC(=O)NCCc1ccccc1 | 13.1% (inactive) |
| C=CCC[C@H](Cc1ccc(F)cc1)C(=O)OC[C@@H](NC(=O)[C@@H](CC=C)CC(=O)N[C@H](CO)Cc1ccccc1)C(C)(C)C | 40.6% (active) |
| Clc1ccc(C2=CSC3=Nc4cccc5cccc(c45)N23)cc1 | 90% (active) |
| COc1ccc(Cl)cc1N(CC(=O)N/N=C/c1ccc(OCC(N)=O)cc1)S(C)(=O)=O | 9.06% (inactive) |
| COc1ccc(/C=C2/C(=O)OCc3cc(OC)c(OC)cc32)c(OC)c1 | 6.28% (inactive) |
| Cc1ccc(S(=O)(=O)N2CCN(C(=O)c3ccccc3-c3nc4ccccc4s3)CC2)c(C)c1 | 40.3% (active) |
| CCOC(=O)CCC(=O)OCC(=O)NC(C)C1CC2CCC1C2 (centres undefined) | 3.06% (inactive) |
| COc1ccc(OC)c(C(c2nnnn2C(C)(C)C)N2CCc3ccccc3C2)c1 (centres undefined) | 11.5% (inactive) |
| CCc1nc(C)cn1S(=O)(=O)c1cc([N+](=O)[O-])ccc1Cl | 2.1% (inactive) |
| Cc1cnc(NC(=O)c2ccccn2)s1 | -31.2% (inactive) |
| O=C(NC1CCCC1)C(c1c(F)cccc1Cl)N(C(=O)c1csnn1)C1CC1 (centres undefined) | 6.38% (inactive) |

| Compound | inhibition |
| --- | --- |
| O=C(CCCN1CCc2[nH]c3ccc(F)cc3c2C1)c1ccc(F)cc1 | 65% (active) |
| COc1cc(C(=O)NC2CCN(Cc3ccccc3)CC2)cc(Cl)c1OC(C)C | 4.18% (inactive) |
| O=C(NCC1CC1)c1onc(CSc2ccccc2)c1C(=O)NCC1CC1 | 14.7% (inactive) |
| CN(C)/C=C(\C#N)C(=O)c1cccnc1Oc1ccc(F)cc1F | -17.9% (inactive) |
| Oc1ccc(N=Cc2sc3ccccc3c2Cl)cc1 | 64.8% (active) |
| O=C1C(Cl)=C(N2CCOCC2)C(=O)N1c1ccccc1 | -17.1% (inactive) |
| C=CC[C@@H](CC(=O)N[C@H](CO)Cc1ccccc1)C(=O)N[C@H](C)COC(=O)[C@@H](CC=C)Cc1ccc(F)cc1 | 23% (inactive) |
| COc1cc(OC)cc(-c2sc3ccc(OC)cc3c2-c2ccc3cc[nH]c3c2)c1 | 7.8% (inactive) |
| Cc1c(NS(=O)(=O)c2cc(C(=O)NCCc3ccc(F)cc3)cc(Cl)c2Cl)c(=O)n(-c2ccccc2)n1C | 16% (inactive) |
| O=C(Nc1cccc(-c2cccc(Cl)c2)c1)C1CCN(C2CCC2)CC1 | 25.3% (inactive) |
| C[C@@H](CN1CCC[C@H]1CN1C(N)=NC[C@@H]1Cc1ccccc1)N1C[C@@H](Cc2ccccc2)N(CCCC2CCCC2)C1=N | 70.9% (active) |
| Cc1ccc(-c2nc(-c3cccnc3)sc2CC(=O)Nc2ccc(C)c(Cl)c2)cc1 | 19% (inactive) |
| COc1cc(/C=N/NC(=O)c2ccoc2C)ccc1OCCN1CCCCC1 | 10.2% (inactive) |
| CCN1C(=O)c2cccc3c(S(=O)(=O)Nc4ccccc4O)ccc1c23 | 5.31% (inactive) |
| CCOC(=O)Cn1nnnc1C | -24.4% (inactive) |
| CN1CCN(CCCNC(=O)c2ccc(/C=C3\Oc4ccccc4N(Cc4ccc(Cl)cc4)C3=O)cc2)CC1 | 56.6% (active) |
| COc1ccc(S(=O)(=O)N(C)C)cc1NC(=O)CSc1ncccn1 | -1.98% (inactive) |
| CCCCN1C(N)=NC[C@@H]1Cc1ccccc1 | 13.2% (inactive) |
| CCOC(=O)c1ccc(NC(=O)Cn2cnc3cc(C)c(C)cc32)cc1 | -0.083% (inactive) |
| COc1ccc(N2CCN(C(=O)c3cn(C)c4ccc(S(=O)(=O)N5CCOCC5)cc4c3=O)CC2)cc1 | -4.77% (inactive) |
| C=CC(=O)OCCOCCOCCOCCOC(=O)C=C | -5.63% (inactive) |
| COc1ccc(-n2nc(C(=O)Nc3cc(OC)c(OC)c(OC)c3)c3ccccc3c2=O)c(OC)c1 | 28.5% (inactive) |
| O=C(CCC(=O)c1ccccc1)NCc1cccc(C(F)(F)F)c1 | 6.79% (inactive) |
| Nc1nnnn1/N=C/c1cccc(Br)c1 | 8.14% (inactive) |
| CCn1c(CN2C(=O)CSc3ccccc32)n[nH]c1=S | -18.9% (inactive) |
| Cc1ccc(OCCNC(=O)CCNS(=O)(=O)c2ccc(Br)cc2)cc1 | 11.6% (inactive) |
| CCCN=C1N(C)C[C@@H]2[C@@H]3C(=O)N(Cc4ccccc4)C(=O)[C@@H]3[C@](C)(C(=O)OC)N12 | 11.4% (inactive) |
